# Where two headings read alike, the source gives them in different places.
# What was measured:
# [1] = test system: CNS neurons in mixed retinal culture; details: ref Geiger et al., 2002; cited from earlier work
# [2] = Superoxide detection by EPR with spin trap DEPMPO; format: biochemical; details: for reducing activity by EPR spectroscopy: converts superoxide adduct of the spin trap to hydroxyl adduct; for effect on EPR spectra of superoxide adduct of DEPMPO: xanthine/xanthine oxidase
# Method in brief: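 Superoxide is generated from hypoxanthine (200 μM) and xanthine oxidase (0.0025 U/mL) with the spin trap DEPMPO present. A hydroxyl-adduct reference spectrum comes from a Fenton reaction: FeSO4 (100 μM), diethylenetriaminepentaacetic acid (100 μM) and H2O2 (1 mM) with DEPMPO (100 mM). Superoxide- and hydroxyl-DEPMPO adducts are recorded by EPR at room temperature, 9.85 GHz.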
# [3] = Cell-free disulfide reduction of DTNB; format: biochemical; details: for reduction of disulfides in cell-free assays: non-deprotected (borane-complexed) forms
# [4] = octanol/water, room temperature
# [5] = Accelerated stability of solid compound by HPLC; format: physicochemical
# rat [6] = details: rat optic nerve transection; ref Almasieh et al., 2011; cited from earlier work
# [7] = test system: RGCs and retinal endothelial cells; details: ref Schlieve et al., 2006; cited from earlier work
# [8] = Superoxide scavenging, xanthine/xanthine oxidase with hydroethidine fluorescence; format: biochemical; details: 1, 10, 100 μM, compared to PEG-SOD control
# rat [9] = details: rat experimental glaucoma; ref Almasieh et al., 2011; cited from earlier work
# RGC-5 cells = format: cell-based; details: one hour, DSSA alone 22.3 ± 0.2, mean ± SEM of 3 experiments
# [10] = over 72 hours, HPLC
# rats [11] = details: ref Hampton Research, 2016, cited from earlier work
# rats [12] = details: ref Swanson et al., 2005; cited from earlier work
# neurons after axotomy = details: in vivo; ref Geiger et al., 2002; cited from earlier work
Molecule,reducing activity by EPR spectroscopy [2],effect on EPR spectra of superoxide adduct of DEPMPO [2],reduction of disulfides in cell-free assays [3],"peak area, % of control ([5]; 40°C, 37 days)","peak area, % of control ([5]; 40°C, 125 days)","peak area, % of control ([5]; 60°C, 37 days)","peak area, % of control ([5]; 60°C, 125 days)",neuroprotection in vivo (rat [6]),superoxide scavenging (2-hydroxyethidium fluorescence) [8],neuroprotection in vivo (rat [9]),mean cell fluorescence intensity (DSSA-1) (RGC-5 cells; 10 μM),further results
"O[C@@H](CS)[C@@H](O)CS (racemic) [DTT, dithiothreitol]",–,–,–,–,–,–,–,–,–,–,–,in vitro survival of CNS neurons [1]: can increase in vitro survival
"COC(=O)CCP(CCC(=O)OC)c1ccccc1 [P1, bis(3-propionic acid methyl ester) phenylphosphine]",strong reducing activity,did not diminish the spectra of superoxide,–,–,–,–,–,–,–,–,–,–
"COC(=O)CCP(c1ccccc1)c1ccccc1 [P2, (3-propionic acid methyl ester)diphenylphosphine]",strong reducing activity,did not diminish the spectra of superoxide,–,–,–,–,–,–,–,–,–,–
"[BH3-][P+](CCC(=O)OC)(c1ccccc1)c1ccccc1 [PB2, (3-propionic acid methyl ester) diphenylphosphine-borane complex]",–,–,did not reduce disulfides,100%,86%,100%,14%,neuroprotective,did not appreciably scavenge superoxide,neuroprotective,36.6 ± 0.2,"reducing capability towards DTNB ([3]; borane removed with DABCO, pH 7, compared with DTT and TCEP): reduced disulfides more effectively than DTT or TCEP; log Poct/wat [4]: 1.1; calculated half-life ([5]; 20°C, extrapolation using the Arrhenius equation): 18 years; no toxicity up to (concentration) [7]: 100 µM; solubility in water [10]: 3.7 µM"
"O=C(O)CCP(CCC(=O)O)CCC(=O)O [TCEP, tris(2-carboxyethyl)phosphine]",–,–,–,–,–,–,–,–,–,–,–,LD50 (rats [11]; i.p injection): greater than 1024 mg/kg; LD50 (rats [11]; rats dosed orally): 3500 mg/kg; mean cell fluorescence intensity (DSSA-1) (RGC-5 cells; 1 mM): 25.6 ± 0.2; neuronal death after optic nerve crush (rats [12]): prevents neuronal death; neuronal death after axotomy (neurons after axotomy): prevents neuronal death
bis(3-propionic acid methyl ester) phenylphosphine-borane complex [PB1],–,–,did not reduce disulfides,80%,58%,72%,12%,neuroprotective,did not appreciably scavenge superoxide,neuroprotective,26.7 ± 0.3,–

# Source: paper PMC5028261 (Neurochemistry international, 2016)
